The record followed here is ChEMBL document CHEMBL1124346 (J Med Chem, 1989).

Test [1] addresses T1, D(1A) dopamine receptor (Rattus norvegicus, UniProt P18901). As to the kind of experiment: Binding activity against dopamine D1 receptor in rat brain, using [3H]SCH-23390 as the radioligand. The test is classed as tissue-based. A digest of the protocol:
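Rat striatum homogenized in 50 mM Tris-HCl pH 7.4 with 5 mM MgSO4, washed and resuspended in 200 vol. Incubated with [3H]SCH 23390 0.45–0.76 nM final, 37 °C, 30 min; nonspecific binding with 1 μM SCH 23390.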

The target in test [2] is T2, D(2) dopamine receptor (Rattus norvegicus, UniProt P61169). Description: Binding activity against dopamine D2 receptor in rat brain, using [3H]spiperone as the radioligand.
T2 sequence (P61169 whole entry): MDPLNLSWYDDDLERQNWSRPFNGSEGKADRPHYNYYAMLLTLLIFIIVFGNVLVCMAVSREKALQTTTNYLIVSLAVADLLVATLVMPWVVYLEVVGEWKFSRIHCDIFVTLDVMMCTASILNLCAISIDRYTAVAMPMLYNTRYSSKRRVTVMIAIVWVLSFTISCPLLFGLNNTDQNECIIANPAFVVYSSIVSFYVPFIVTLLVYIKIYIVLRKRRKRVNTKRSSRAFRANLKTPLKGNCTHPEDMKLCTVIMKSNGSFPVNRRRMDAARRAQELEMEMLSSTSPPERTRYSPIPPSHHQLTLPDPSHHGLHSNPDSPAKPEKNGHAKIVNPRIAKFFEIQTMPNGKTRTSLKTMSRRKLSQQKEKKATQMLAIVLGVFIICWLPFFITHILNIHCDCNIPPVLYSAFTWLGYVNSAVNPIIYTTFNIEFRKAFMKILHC
In test [3] the target is T2, D(2) dopamine receptor. As to the kind of experiment: Binding activity against dopamine receptor D2 in rat brain, using [3H]spiperone as the radioligand. The format is tissue-based. In short, it runs like this: (§1)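 Rat striatal membranes; [3H]spiperone 0.95–1.4 nM final, with 40 nM ketanserin in all tubes to mask 5HT-2 sites. Buffer 50 mM Tris-HCl pH 7.4 with 120 mM NaCl, 5 mM KCl, 2 mM CaCl2, 1 mM MgCl2; 37 °C.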

The target of test [4] is T1, D(1A) dopamine receptor. As to the kind of experiment: Binding activity against Dopamine receptor D1 in rat brain, using [3H]SCH-23390 as the radioligand. The test is classed as tissue-based.
Test [5] addresses Muscarinic acetylcholine receptor. Description: Binding activity against muscarinic acetylcholine receptor in rat brain using [3H]QNB as the radioligand. The test is classed as tissue-based.
Test [6] has as its target T2, D(2) dopamine receptor. Description: Binding activity against Dopamine receptor D2 in rat brain, using [3H]spiperone as the radioligand. The format is tissue-based. In short, it runs like this:
as §1

Test [7] deals with Muscarinic acetylcholine receptor. As to the kind of experiment: Binding activity against muscarinic receptor in rat brain using [3H]QNB as the radioligand. The format is tissue-based.

T1 sequence (P18901 whole entry): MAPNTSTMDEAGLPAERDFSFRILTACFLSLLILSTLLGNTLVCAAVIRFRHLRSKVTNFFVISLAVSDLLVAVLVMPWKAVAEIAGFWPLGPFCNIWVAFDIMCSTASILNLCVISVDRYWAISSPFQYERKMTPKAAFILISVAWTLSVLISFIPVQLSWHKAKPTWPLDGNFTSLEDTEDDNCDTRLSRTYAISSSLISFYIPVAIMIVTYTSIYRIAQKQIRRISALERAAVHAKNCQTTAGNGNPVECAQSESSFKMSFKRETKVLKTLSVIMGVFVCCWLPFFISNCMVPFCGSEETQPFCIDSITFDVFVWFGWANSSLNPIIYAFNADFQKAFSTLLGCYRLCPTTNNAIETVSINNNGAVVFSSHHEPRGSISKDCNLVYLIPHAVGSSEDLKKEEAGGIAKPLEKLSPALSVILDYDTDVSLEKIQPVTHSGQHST

As for `CN1CCN(C2=Nc3ccccc3Nc3ccccc32)CC1`, the values for the 50% inhibitory concentration (IC50) in test [1] and in test [2] were 895 nM and over 10000 nM, respectively.

As to `C/C=C1/c2ccccc2C=C(N2CCN(C)CC2)c2ccccc21`, the concentration for half-maximal inhibition (IC50) (usually the concentration that gives 50% inhibition) in test [3] worked out at 6970 nM; in test [4] it was 305 nM; in test [5], 2600 nM.

Take `CC1c2ccccc2C=C(N2CCN(C)CC2)c2ccccc21` (stereo unspecified): the values for the half-inhibitory concentration (IC50) in test [3], in test [4] and in test [5] were 2650 nM, 74 nM and 1020 nM, respectively.

Turning to `CN1CCN(C2=Nc3ccccc3Nc3ccc(Cl)cc32)CC1` [ISOCLOZAPINE], the concentration for half-maximal inhibition (IC50) in test [6] worked out at 218 nM; in test [1], 63 nM; in test [7] it was 55 nM.
